Data taken from ChEMBL document CHEMBL1152496, “N-Terminal 2,3-diaminopropionic acid (Dap) peptides as efficient methylglyoxal scavengers to inhibit advanced glycation endproduct (AGE) formation” (Bioorg Med Chem, 2009).
Where a SMILES comes first, the peptide text is derived from it. [ ]: non-standard residue; d: D form. dDap = NC[C@@H](N)C(=O)O; Dap = NC[C@H](N)C(=O)O

How the values were obtained:
[1] = Cytoprotective activity against MG-induced cytotoxicity in human EAhy926 cells assessed as viable cells at 1 mM after 48 hrs by MTT assay; conditions: EA.hy 926
[2] = Inhibition of alpha-dicarbonyls-induced advanced glycation end product formation assessed as protection against 100 eq. MG-induced insulin degradation at 3.75 mM after 24 hrs by RP-HPLC; design: scale not given: the % may be the effect or the level left; conditions: 3750 µM
[3] = Cytotoxicity in human EAhy926 cells assessed as viable cells at 1 mM after 48 hrs by MTT assay
[4] = Inhibition of alpha-dicarbonyls-induced advanced glycation end product formation assessed as protection against MG-induced loss of bovine pancreatic RNaseA enzyme activity after 48 hrs […]; format: physicochemical; design: concentration or dose not given beside the values; conditions: cattle
Procedure, shortened: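 RNase A was pre-incubated with equimolar MG ± scavenger at 37 °C, pH 7.4. The glycated enzyme (10 µg/mL) was added to a methylene blue–yeast RNA solution (600 µg/mL RNA working concentration), and remaining activity was compared with control.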

[5] = Inhibition of alpha-dicarbonyls-induced advanced glycation end product formation assessed as protection against 10 eq. MG-induced insulin degradation at 3.75 mM after 24 hrs by RP-HPLC; format: physicochemical; design: scale not given: the % may be the effect or the level left; conditions: 3750 µM
Procedure, shortened: (§1)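 Human insulin (34 µM) was incubated in 10 mM phosphate pH 7.4 with 0.1 M NaCl at 37 °C with MG, ± scavenger at 1.1 mol equiv relative to MG. The standard condition was MG 3.4 mM (100 equiv) with scavenger 3.75 mM for 24 h. Remaining intact insulin was quantified by C18 RP-HPLC (TFA water/acetonitrile gradient) against the insulin-alone control.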

[6] = Inhibition of alpha-dicarbonyls-induced advanced glycation end product formation assessed as protection against MG-induced insulin degradation at 3.75 mM after 7 days by RP-HPLC; format: physicochemical; design: scale not given: the % may be the effect or the level left; conditions: 168 h, 3750 µM
Procedure, shortened: as §1

[7] = Inhibition of alpha-dicarbonyls-induced advanced glycation end product formation assessed as protection against 5 eq. MG-induced insulin degradation at 3.75 mM after 24 hrs by RP-HPLC; format: physicochemical; design: scale not given: the % may be the effect or the level left; conditions: 3750 µM
Procedure, shortened: as §1

[8] = Inhibition of alpha-dicarbonyls-induced advanced glycation end product formation assessed as protection against 100 eq. MG-induced insulin degradation at 3.75 mM after 24 hrs by RP-HPLC; format: physicochemical; design: scale not given: the % may be the effect or the level left; conditions: 3750 µM
Procedure, shortened: as §1

[9] = Inhibition of alpha-dicarbonyls-induced advanced glycation end product formation assessed as protection against MG-induced insulin degradation at 3.75 mM after 2 days by RP-HPLC; format: physicochemical; design: scale not given: the % may be the effect or the level left; conditions: 48 h, 3750 µM
Procedure, shortened: as §1

[10] = Inhibition of alpha-dicarbonyls-induced advanced glycation end product formation assessed as protection against MG-induced insulin degradation at 3.75 mM after 5 days by RP-HPLC; format: physicochemical; design: scale not given: the % may be the effect or the level left; conditions: 120 h, 3750 µM
Procedure, shortened: as §1

[11] = Inhibition of alpha-dicarbonyls-induced advanced glycation end product formation assessed as protection against MG-induced chicken lysozyme degradation after 48 hrs by SDS-PAGE; format: physicochemical
Procedure, shortened: (§2)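 Protein stock (10–15 mg/mL in phosphate buffer) was incubated with MG ± scavenger at 37 °C, pH 7.4, for 48 h, then stored at −20 °C until SDS–PAGE. For RNase A, MG was equimolar to protein and scavenger was 1.1 mol per mol MG.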

[12] = Inhibition of alpha-dicarbonyls-induced advanced glycation end product formation assessed as protection against MG-induced bovine pancreatic RNaseA degradation after 48 hrs by SDS-PAGE; format: physicochemical; conditions: cattle
Procedure, shortened: as §2

[13] = Mutagenic activity in Salmonella Typhimurium at 51.7 uM after 60 hrs by Ames test in presence of human S9 fraction; conditions: salmonella enterica subsp. enterica serovar typhimurium, s9, 60 h
[14] = Mutagenic activity in Salmonella Typhimurium TA98 at 51.7 uM after 60 hrs by Ames test in presence of human S9 fraction; conditions: salmonella enterica subsp. enterica serovar typhimurium, s9, 60 h
[15] = Mutagenic activity in Salmonella Typhimurium at 0.1 to 10 uM after 60 hrs by Ames test in absence of human S9 fraction; format: toxicity; conditions: salmonella enterica subsp. enterica serovar typhimurium, s9, 60 h
Procedure, shortened: (§3)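 Ames assay used a mix of S. typhimurium TA7001–TA7006 and, separately, TA98. Test substance (10, 1, 0.1 µM; alone or with MG; MG alone 10 µM) was incubated ± human liver S9 at 37 °C for 90 min, then in indicator medium for 60 h. Positive controls were 2-aminoanthracene, 4-nitroquinoline N-oxide and 2-nitrofluorene; solvent was the negative control. Duplicate experiments, 48 wells per point.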

[16] = Mutagenic activity in Salmonella Typhimurium TA98 at 0.1 to 10 uM after 60 hrs by Ames test in presence of human S9 fraction and MG; format: toxicity; conditions: salmonella enterica subsp. enterica serovar typhimurium, s9, 60 h
Procedure, shortened: as §3

[17] = Mutagenic activity in Salmonella Typhimurium at 0.1 to 10 uM after 60 hrs by Ames test in presence of human S9 fraction; format: toxicity; conditions: salmonella enterica subsp. enterica serovar typhimurium, s9, 60 h
Procedure, shortened: as §3

[18] = Mutagenic activity in Salmonella Typhimurium at 0.1 to 10 uM after 60 hrs by Ames test in absence of human S9 fraction and in presence of MG; format: toxicity; conditions: salmonella enterica subsp. enterica serovar typhimurium, s9, 60 h
Procedure, shortened: as §3

[19] = Mutagenic activity in Salmonella Typhimurium TA98 at 0.1 to 10 uM after 60 hrs by Ames test in presence of human S9 fraction; format: toxicity; conditions: salmonella enterica subsp. enterica serovar typhimurium, s9, 60 h
Procedure, shortened: as §3

[20] = Mutagenic activity in Salmonella Typhimurium TA98 at 0.1 to 10 uM after 60 hrs by Ames test in absence of human S9 fraction and in presence of MG; format: toxicity; conditions: salmonella enterica subsp. enterica serovar typhimurium, s9, 60 h
Procedure, shortened: as §3

[21] = Inhibition of alpha-dicarbonyls-induced advanced glycation end product formation assessed as protection against MG-induced loss of human glyoxalase1 enzyme activity after 48 hrs […]; format: physicochemical; design: scale not given: the % may be the effect or the level left; conditions: 24 h; in the assay text read “24 hrs” for “48 hrs”
Procedure, shortened: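 Human glyoxalase I was pre-incubated with equimolar MG ± scavenger. Substrate hemithioacetal was formed from 2 mM MG and 2 mM reduced glutathione in 50 mM sodium phosphate pH 6.6 (20 min, 37 °C; ~600 µM) and equilibrated 15 min. Enzyme was then added, and S-D-lactoylglutathione formation was followed at 240 nm. One unit = 1 µmol per min.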

[22] = Inhibition of alpha-dicarbonyls-induced advanced glycation end product formation assessed as protection against MG-induced human glyoxalase1 degradation after 24 hrs by […]; format: physicochemical
Procedure, shortened: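 Human glyoxalase I was incubated with MG (protein/MG 1/1) ± scavenger (1.1 or 2.2 equiv) at 37 °C, pH 7.4, for 24 h, then stored at −20 °C. Mobility shift was analysed by non-denaturing PAGE.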

Structure (SMILES)	Activity [2]	viability at 1000 µM [1]	viability at 1000 µM [3]	further results
CC(C)C[C@@H](NC(=O)[C@@H](N)CN)C(=O)O	–	71%	87%	–
CCCC[C@H](NC(=O)[C@@H](N)CN)C(=O)O	–	74%	94%	–
NCCCC[C@H](NC(=O)[C@H](N)CN)C(=O)O	–	43%	81%	–
NC[C@@H](N)C(=O)N[C@@H](Cc1ccc(C(F)(F)F)cc1)C(=O)O	74%	–	–	–
NCCC(=O)N[C@@H](Cc1cnc[nH]1)C(=O)O [CARNOSINE]	0%	54%	97%	–
NCCCC[C@H](N)C(=O)O [LYSINE]	0%	–	–	–
CN(C)C(=N)N=C(N)N [METFORMIN]	11%	53%	84%	–
NC[C@H](N)C(=O)N[C@@H](Cc1ccccc1)C(=O)O	–	67%	78%	–
Cc1ncc(CO)c(CN)c1O [PYRIDOXAMINE]	14%	32%	92%	–
NCC(N)C(=O)O (single isomer, unassigned) [DIAMINOPROPANOIC ACID]	–	67%	81%	–
N=C(N)NCCC[C@H](N)C(=O)O [ARGININE]	18%	–	–	–
N=C(N)NN [PIMAGEDINE]	85%	75%	94%	Activity [4]: 70%
CCCCCCCCCCCCCCCCOC(=O)[C@H](CC(C)C)NC(=O)C(N)CN (single isomer, unassigned)	74%	33%	23%	–
Nc1ccc2cc3ccccc3cc2c1 [2-AMINOANTHRACENE]	–	–	–	Activity [13]: Toxic; Activity [14]: Toxic

Second part, led by results:

Activity [2]	Structure (SMILES)	viability at 1000 µM [1]	viability at 1000 µM [3]	further results
69%	CC(C)(S)C(N)C(=O)O (racemic) [DL-PENICILLAMINE]	61%	86%	–
77%	NC[C@H](N)C(=O)N1CCC[C@H]1C(=O)O (H-[Dap]-Pro-OH)	–	–	–
98%	NCC(N)C(=O)O (stereo not given)	–	–	Activity [4]: 20%
40%	NCCC(N)C(=O)O (racemic)	–	–	–
75%	CC[C@H](C)[C@H](NC(=O)[C@@H](N)CN)C(=O)O (H-[Dap]-Ile-OH)	79%	86%	Activity [4]: 91%
91%	CCCC[C@H](NC(=O)[C@H](N)CN)C(=O)O	–	–	–
71%	C[C@@H](NC(=O)[C@H](N)CN)C(=O)O (H-[dDap]-[dA]-OH)	71%	72%	Activity [4]: 87%
83%	CC(C)C[C@H](NC(=O)[C@H](N)CN)C(=O)O	–	–	Activity [5]: 90%; Activity [6]: 88%; Activity [7]: 90%; Activity [8]: 83%; Activity [9]: 88%; Activity [10]: 85%
69%	N[C@@H](CS)C(=O)O [CYSTEINE]	–	–	–
84%	CC(C)C[C@@H](NC(=O)[C@H](N)CN)C(=O)O	–	–	–
71%	CC(C)[C@H](NC(=O)[C@@H](N)CN)C(=O)O (H-[Dap]-Val-OH)	93%	96%	Activity [11]: Active; Activity [12]: Active; Activity [4]: 91%
67%	NC[C@H](N)C(=O)NCC(=O)O (H-[Dap]-Gly-OH)	54%	57%	Activity [4]: 86%
61%	NC[C@@H](N)C(=O)N[C@H](CC(=O)O)C(=O)O	–	–	–
53%	NC[C@@H](N)C(=O)NC(Cc1ccc(F)cc1)C(=O)O (mixture of isomers)	–	–	–
87%	CC(C)C[C@H](NC(=O)[C@@H](N)CN)C(=O)O	69%	78%	Activity [15]: Non-toxic; Activity [16]: Non-toxic; Activity [11]: Active; Activity [12]: Active; Activity [17]: Non-toxic; Activity [18]: Non-toxic; Activity [19]: Non-toxic; Activity [20]: Non-toxic; Activity [21]: 96%; Activity [4]: 94%; Activity [22]: Active
69%	NC[C@H](N)C(=O)NCCC(=O)O	–	–	–
66%	NC[C@@H](N)C(=O)N[C@H](Cc1ccccc1)C(=O)O	–	–	Activity [4]: 70%
